Results reported in ChEMBL document CHEMBL2157928, “Diarylheptanoid glycosides from Tacca plantaginea and their effects on NF-κB activation and PPAR transcriptional activity” (Bioorg Med Chem Lett, 2012).

Columns and labels:
Format in all cases: cell-based
[1] = biological target: T1, Peroxisome proliferator-activated receptor delta (Homo sapiens, UniProt Q03181); assay: (§1) Transactivation of GAL4-fused PPARbeta (delta) ligand binding domain transfected in human HepG2 cells after 20 hrs by luciferase reporter gene assay
T1 sequence (Q03181 whole entry): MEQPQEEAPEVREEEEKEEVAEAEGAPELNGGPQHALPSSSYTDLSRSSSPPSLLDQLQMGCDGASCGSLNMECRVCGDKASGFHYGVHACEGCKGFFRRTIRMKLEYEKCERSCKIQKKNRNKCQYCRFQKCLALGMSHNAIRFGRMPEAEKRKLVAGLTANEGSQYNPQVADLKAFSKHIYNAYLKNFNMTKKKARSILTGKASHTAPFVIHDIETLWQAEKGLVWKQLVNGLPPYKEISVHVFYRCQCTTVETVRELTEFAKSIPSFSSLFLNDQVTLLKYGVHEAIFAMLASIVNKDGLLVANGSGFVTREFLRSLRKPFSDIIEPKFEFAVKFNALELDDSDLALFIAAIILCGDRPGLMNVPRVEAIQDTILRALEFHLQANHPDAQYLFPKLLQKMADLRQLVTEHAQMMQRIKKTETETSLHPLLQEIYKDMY
How it was run: (§2)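 For PPARβ(δ), luciferase transactivation was measured in HepG2 cells against a vehicle group, with L-165041 (1 µM) as positive control. EC50 came from the dose–response, given as mean ± SD (n = 3), with a cutoff of EC50 > 50 µM for inactivity.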

[2] = biological target: T2, Peroxisome proliferator-activated receptor gamma (Homo sapiens, UniProt P37231); assay: Transactivation of GAL4-fused PPARgamma ligand binding domain transfected in human HepG2 cells after 20 hrs by luciferase reporter gene assay
T2 sequence (P37231 whole entry): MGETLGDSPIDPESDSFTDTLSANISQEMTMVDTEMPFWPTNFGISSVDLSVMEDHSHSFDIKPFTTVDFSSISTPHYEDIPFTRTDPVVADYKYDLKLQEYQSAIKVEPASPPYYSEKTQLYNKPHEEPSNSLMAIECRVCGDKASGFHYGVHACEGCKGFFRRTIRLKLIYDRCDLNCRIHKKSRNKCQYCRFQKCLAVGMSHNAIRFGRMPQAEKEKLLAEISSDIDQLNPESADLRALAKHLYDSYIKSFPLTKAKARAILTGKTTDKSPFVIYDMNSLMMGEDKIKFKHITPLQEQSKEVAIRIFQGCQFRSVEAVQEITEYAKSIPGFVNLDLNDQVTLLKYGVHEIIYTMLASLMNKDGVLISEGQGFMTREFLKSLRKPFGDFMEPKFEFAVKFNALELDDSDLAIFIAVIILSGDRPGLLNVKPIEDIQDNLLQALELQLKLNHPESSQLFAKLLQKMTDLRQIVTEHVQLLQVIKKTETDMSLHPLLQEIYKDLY

[3] = biological target: T3, Peroxisome proliferator-activated receptor alpha (Homo sapiens) (UniProt Q07869); assay: Transactivation of GAL4-fused PPARalpha ligand binding domain transfected in human HepG2 cells at 10 uM after 20 hrs by luciferase reporter gene assay relative to control
T3 sequence (whole entry): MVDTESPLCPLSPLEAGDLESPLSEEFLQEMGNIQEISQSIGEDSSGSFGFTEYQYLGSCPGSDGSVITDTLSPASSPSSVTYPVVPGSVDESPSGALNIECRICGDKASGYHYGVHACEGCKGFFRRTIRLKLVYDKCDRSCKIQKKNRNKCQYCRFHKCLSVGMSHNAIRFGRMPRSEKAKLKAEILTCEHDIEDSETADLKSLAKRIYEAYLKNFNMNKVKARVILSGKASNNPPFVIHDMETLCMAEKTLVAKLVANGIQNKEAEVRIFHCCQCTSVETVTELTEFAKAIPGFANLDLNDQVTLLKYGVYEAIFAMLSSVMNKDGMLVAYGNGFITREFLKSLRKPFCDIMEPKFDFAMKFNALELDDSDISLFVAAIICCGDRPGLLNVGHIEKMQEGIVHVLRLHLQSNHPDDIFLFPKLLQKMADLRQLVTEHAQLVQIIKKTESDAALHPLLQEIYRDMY
How it was run: (§3)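 PPARα transactivation was measured by luciferase reporter in HepG2 cells. Activity was compared with a vehicle group, and ciprofibrate (1 µM) was the positive control.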

[4] = biological target: T4, Peroxisome proliferator-activated receptor alpha (Homo sapiens, UniProt Q07869); assay: Transactivation of GAL4-fused PPARalpha ligand binding domain transfected in human HepG2 cells after 20 hrs by luciferase reporter gene assay; how it was run: as §3
T4 sequence (Q07869 whole entry): T3 sequence (whole entry)

[5] = (§4) Inhibition of NF-kappaB expressed in human HepG2 cells assessed as inhibition of TNFalpha-induced luciferase activity preincubated for 1 hr followed by TNFalpha challenge measured after 1 hr by reporter gene assay
How it was run: (§5)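 HepG2 cells transfected with an NF-κB-luciferase reporter were pretreated with compound at 0.1, 1 and 10 µM, then stimulated with TNF-α at 10 ng/mL. Sulfasalazine at 10 µM served as positive control. Luciferase activity was read. Data are mean ± SD (n = 3), with Dunnett's multiple comparison test, and IC50 was derived from the dose–response.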

[6] = biological target: T5, Peroxisome proliferator-activated receptor (Homo sapiens, UniProt P37231+Q07869+Q03181); assay: (§6) Transactivation of PPAR transfected in human HepG2 cells after 20 hrs by luciferase reporter gene assay
T5 sequence (P37231 whole entry): T2 sequence (P37231 whole entry)
T5 sequence (Q07869 whole entry): T3 sequence (whole entry)
T5 sequence (Q03181 whole entry): T1 sequence (Q03181 whole entry)

[7] = biological target: Peroxisome proliferator-activated receptor (Homo sapiens) (UniProt P37231+Q07869+Q03181); assay: as §6
[8] = biological target: T6, Peroxisome proliferator-activated receptor delta (Homo sapiens) (UniProt Q03181); assay: as §1; how it was run: as §2
T6 sequence (whole entry): T1 sequence (Q03181 whole entry)

HepG2 [9] = assay: Cytotoxicity against human HepG2 cells assessed as cell viability at 10 uM after 24 hrs by MTS assay; conditions: hepg2, 24 h
HepG2 [10] = assay: as §4; how it was run: as §5
[11] = biological target: T7, Peroxisome proliferator-activated receptor gamma (Homo sapiens) (UniProt P37231); assay: Transactivation of GAL4-fused PPARgamma ligand binding domain transfected in human HepG2 cells assessed as upregulation of gene expression at 10 uM by luciferase reporter gene assay relative to control
T7 sequence (whole entry): T2 sequence (P37231 whole entry)
How it was run: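 In HepG2 cells, PPARγ luciferase transactivation was expressed as fold over the vehicle group. Troglitazone (1 µM) was the positive control, and significance was set against vehicle at p < 0.01.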

Row | Compound | EC50 [1] [µM] | EC50 [2] [µM] | fold change (FC) [3] | EC50 [4] [µM] | IC50 [5] [µM] | EC50 [6] [µM] | Activity [7] | Activity [8] | fold change (FC) [11] | Activity (HepG2 [9]) | inhibition (HepG2 [10])
1 | O=C(CCCCc1ccc(O[C@@H]2O[C@H](CO)[C@@H](O)[C@H](O)[C@H]2O)c(O)c1)CCc1ccc(O[C@@H]2O[C@H](CO)[C@@H](O)[C@H](O)[C@H]2O)c(O)c1 [PLANTAGINEOSIDE A] | 11 | > 50 | 1.4 | 47.1 | > 10 | 7 | Dose-dependent effect | Dose-dependent effect | – | Non-toxic | –
2 | OC[C@H]1O[C@@H](O[C@H](CCc2ccc(O)cc2)C[C@H](O)CCc2ccc(O)cc2)[C@H](O)[C@@H](O)[C@@H]1O | 29.3 | > 50 | – | > 50 | 6.2 | 1.2 | Dose-dependent effect | Dose-dependent effect | – | Non-toxic | Dose-dependent effect
3 | O=C(O)c1cc(/N=N/c2ccc(S(=O)(=O)Nc3ccccn3)cc2)ccc1O [SULFASALAZINE] | – | – | – | – | 0.9 | – | – | – | – | – | –
4 | OC[C@H]1O[C@@H](O[C@@H]2C[C@H](CCc3ccc(O)c(O)c3)O[C@H](c3ccc(O)c(O)c3)C2)[C@H](O)[C@@H](O)[C@@H]1O [PLANTAGINEOSIDE C] | 30.1 | > 50 | – | > 50 | 8 | 5.2 | Dose-dependent effect | Dose-dependent effect | – | Non-toxic | Dose-dependent effect

Further molecules by falling EC50 [1], results first:

Row | EC50 [1] [µM] | EC50 [2] [µM] | fold change (FC) [3] | EC50 [4] [µM] | IC50 [5] [µM] | EC50 [6] [µM] | Activity [7] | Activity [8] | fold change (FC) [11] | Compound | Activity (HepG2 [9]) | inhibition (HepG2 [10])
5 | 23.1 | > 50 | 1.3 | > 50 | 9.4 | 9.9 | Dose-dependent effect | Dose-dependent effect | – | OC[C@H]1O[C@@H](O[C@H](CCc2ccc(O)c(O)c2)C[C@H](O)CCc2ccc(O)c(O)c2)[C@H](O)[C@@H](O)[C@@H]1O | Non-toxic | Dose-dependent effect
6 | 15.6 | > 50 | 1.4 | 42.9 | 0.9 | 0.3 | Dose-dependent effect | Dose-dependent effect | – | OC[C@H]1O[C@@H](O[C@H](CCc2ccc(O)c(O)c2)C[C@H](O)CCc2ccc(O)cc2)[C@H](O)[C@@H](O)[C@@H]1O | Non-toxic | Dose-dependent effect
7 | 13.1 | 33.1 | 1.3 | > 50 | > 10 | 10.4 | Dose-dependent effect | Dose-dependent effect | 1.5 | OC[C@H]1O[C@@H](Oc2ccc(CCCC[C@H](O)CCc3ccc(O[C@@H]4O[C@H](CO)[C@@H](O)[C@H](O)[C@H]4O)c(O)c3)cc2O)[C@H](O)[C@@H](O)[C@@H]1O [PLANTAGINEOSIDE B] | Non-toxic | –
8 | 0.65 | – | – | – | – | – | – | – | – | CCCc1c(OCCCOc2ccc(OCC(=O)O)cc2)ccc(C(C)=O)c1O | – | –
